Assay results published in ChEMBL document CHEMBL4033704, “Discovery, synthesis, and structure-activity relations of 3,4-dihydro-1H-spiro(naphthalene-2,2'-piperidin)-1-ones as potassium-competitive acid blockers” (Bioorg Med Chem, 2017).

Key:
[1] = Inhibition of potassium-stimulated hydrogen potassium ATPase in pig gastric mucosal microsomal fraction assessed as reduction in liberated inorganic phosphate level after 30 mins in presence of KCl by malachite green staining based colorimetric method; design: species or system Sus scrofa
Procedure, shortened: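 Gastric mucosal microsomal fraction prepared from pig stomach; assay run at pH 6.5. Inhibition expressed as percent of K⁺-stimulated H⁺,K⁺-ATPase activity in control. IC50 obtained by sigmoidal dose-response fitting.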

[2] = system: Rattus norvegicus; assay: Inhibition of histamine-induced acid secretion in rat assessed as increase in pH of gastric perfusate at 3 mg/kg, iv measured after 5 hrs; assay type: functional
Procedure, shortened: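 Anesthetized rats given intravenous infusion of histamine 2HCl via cervical vein at 8 mg/kg/h; gastric perfusate pH monitored. Once pH stabilized, test compound or vehicle given intravenously. Perfusate pH then recorded for 5 h after dosing.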

[3] = system: Rattus norvegicus; assay: Inhibition of histamine-stimulated gastric acid secretion in Jcl:Sprague-Dawley rat at 1 mg/kg, iv pretreated for 3 mins followed by histamine.2HCl stimulation measured after 3 hrs by titration method relative to control; assay type: functional
Procedure, shortened: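 Anesthetized rats given compound intravenously at 1, 3 or 10 mg/kg, then histamine. Gastric contents collected and centrifuged at 3000 rpm for 10 min; volume measured. Acid concentration determined by automatic titration to pH 7.0 with 0.1 mol/L NaOH. Total acid output over 3 h (μEq/3 h) compared against vehicle to give percent inhibition.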

[4] = Lipophilicity, log D of the compound; assay type: physicochemical; conditions: octanol/water
[5] = AUC (0 to 24 hrs) in Jcl:Sprague-Dawley rat plasma at 0.2 mg/kg, iv by LC/MS/MS analysis; assay type: ADME, organism-based; design: time < 24 hr, dose 0.2 mg/kg, route intravenous
Procedure, shortened: (§1)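 Rats dosed intravenously at 0.2 mg/kg, given as free compound. Blood and stomach sampled 10 min, 1, 4 and 24 h after dosing. Compound levels measured by LC/MS/MS. AUC0-24h calculated from these four time points (plasma ng·h/mL, stomach ng·h/g).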

[6] = system: Stomach; assay: AUC (0 to 24 hrs) in Jcl:Sprague-Dawley rat stomach at 0.2 mg/kg, iv by LC/MS/MS analysis; assay type: ADME, organism-based; design: dose 0.2 mg/kg, time < 24 hr, route intravenous; conditions: in vivo; procedure, shortened: as §1
[7] = organism: Sus scrofa; assay: Selectivity ratio of IC50 for sodium and potassium-activated sodium potassium ATPase in porcine cerebral cortex to IC50 for potassium-stimulated hydrogen potassium ATPase in pig gastric mucosal microsomal fraction
[8] = Inhibition of sodium and potassium-activated sodium potassium ATPase in porcine cerebral cortex assessed as reduction in liberated inorganic phosphate level after 30 mins in presence of sodium and potassium by malachite green staining based colorimetric method; design: species or system Sus scrofa
[9] = system: Rattus norvegicus; assay: Inhibition of histamine-stimulated gastric acid secretion in Jcl:Sprague-Dawley rat at 10 mg/kg, iv pretreated for 3 mins followed by histamine.2HCl stimulation measured after 3 hrs by titration method relative to control; assay type: functional

| Compound | IC50 [1] [nM] | further results |
| --- | --- | --- |
| COc1ccc2c(c1)CCC1(CCCCN1C(=O)Cc1ccccc1)C2=O (configuration not stated) | > 10000 | – |
| COc1ccc2c(c1)CCC1(CCCCN1CC(=O)c1ccccc1)C2=O (configuration not stated) | > 10000 | – |
| Cc1ccccc1CCN1CCCCC12CCc1cc(C#N)ccc1C2=O (racemic) | > 10000 | – |
| CC(=O)Nc1ccc2c(c1)CC[C@@]1(CCCCN1CCc1ccccc1C)C2=O | 31 | pH [2]: 6; inhibition in vivo at 1 mg/kg [3]: 95%; logD [4]: 3.56; AUC(0-t) at 24 h [5]: 68 ng·h/mL; AUC [6]: 15131 ng·h/g |
| COc1ccc2c(c1)CCC1(CCCCN1c1ccccc1)C2=O (configuration not stated) | > 10000 | – |
| COc1ccc2c(c1)CCC1(CCCCN1CCc1ccccc1Cl)C2=O (configuration not stated) | 170 | – |
| Cc1ccccc1CCN1CCCCC12CCc1ccccc1C2=O (racemic) | 290 | – |
| COc1cccc(CCN2CCCC[C@@]23CCc2cc(OC)ccc2C3=O)c1 | 1100 | – |
| COc1ccc2c(c1)CCC1(CCCCN1CCCCc1ccccc1)C2=O (configuration not stated) | > 10000 | – |
| COc1ccc2c(c1)CCC1(CCCCN1CC(C)c1ccccc1)C2=O (configuration not stated) | 300 | – |
| COc1ccc2c(c1)CCC1(CCCCN1CCc1ccc(F)cc1C)C2=O (configuration not stated) | 57 | – |
| CC(=O)Nc1ccc2c(c1)CCC1(CCCCN1CCc1ccccc1C)C2=O (racemic) | 45 | – |
| COc1ccc2c(c1)CCC1(CCCCN1CCc1ccccc1)C2=O (configuration not stated) | 290 | – |
| COc1ccc2c(c1)CCC1(CCCCN1CCCc1ccccc1)C2=O (configuration not stated) | 890 | – |
| COc1ccc2c(c1)CC[C@@]1(CCCCN1CCc1ccc(F)cc1)C2=O | 64 | – |
| COc1ccc2c(c1)C(=O)C1(CCCCN1CCc1ccccc1C)CC2 (racemic) | 270 | – |
| COc1ccc2c(c1)CC[C@@]1(CCCCN1CCc1cccc(F)c1)C2=O | 370 | – |

| Compound | IC50 [1] [nM] | further results |
| --- | --- | --- |
| COc1ccc2c(c1)CC[C@]1(CCCCN1CCc1ccccc1C)C2=O | > 10000 | – |
| O=C1c2cccc3[nH]cc(c23)CC12CCCCN2CCc1ccccc1 (configuration not stated) | 1600 | Ratio IC50 [7]: > 100; IC50 [8]: > 10000 nM; AUC(0-t) at 24 h [5]: 71 ng·h/mL; inhibition in vivo at 10 mg/kg [9]: 71%; AUC [6]: 1171 ng·h/g |
| COc1ccc2c(c1)CCC1(CCCCN1CCc1ccc(F)cc1)C2=O (configuration not stated) | 87 | – |
| COc1ccc2c(c1)CCC1(CCCCN1Cc1ccccc1)C2=O (configuration not stated) | > 10000 | – |
| COc1ccc2c(c1)CC[C@@]1(CCCCN1CCc1ccccc1F)C2=O | 160 | – |
| COc1ccc2c(c1)CCC1(CCCCN1CCc1ccccc1C)C2=O (configuration not stated) | 82 | – |
| COc1ccc2c(c1)CC[C@@]1(CCCCN1CCc1ccccc1OC)C2=O | 83 | – |
| CC(=O)Nc1ccc2c(c1)CC[C@]1(CCCCN1CCc1ccccc1C)C2=O | > 10000 | – |
| Cc1ccccc1CCN1CCCCC12CCc1cc(-c3ccccc3)ccc1C2=O (racemic) | > 10000 | – |
| COc1ccc2c(c1)CC[C@@]1(CCCCN1CCc1ccccc1C)C2=O.Cl | 46 | inhibition in vivo at 1 mg/kg [3]: 87%; IC50 [8]: > 10000 nM; AUC(0-t) at 24 h [5]: 74 ng·h/mL; AUC [6]: 3035 ng·h/g |
| COc1ccc(CCN2CCCC[C@@]23CCc2cc(OC)ccc2C3=O)cc1 | 1800 | – |
| COc1cccc2c1C(=O)C1(CCCCN1CCc1ccccc1C)CC2 (configuration not stated) | 290 | – |
| COc1cccc2c1CCC1(CCCCN1CCc1ccccc1C)C2=O (configuration not stated) | 300 | – |
| O=C1c2ccccc2CCC12CCCCN2CCc1ccccc1 (configuration not stated) | 1000 | – |
| COc1ccc2c(c1)CCC1(CCCCN1CCc1c(C)cc(C)cc1C)C2=O (configuration not stated) | 140 | – |
| COc1ccc2c(c1)CC[C@]1(CCCCN1CCc1ccc(F)cc1)C2=O | > 10000 | – |
